Screening results deposited in PubChem by The Scripps Research Institute Molecular Screening Center.
S1P4 ag = activates the human S1P4 receptor. O95977. S1P4-expressing cell line, agonist reporter assay. activation, % at 4.98 µM. hit rate 0.35% among 220,000. AID 1509; in the data active = activation above about 11%
NPY2 pot ag = potentiators or agonists of human neuropeptide Y receptor Y2; cells expressing NPY-Y2, potentiator/agonist read-out; activation, % at 3.6 µM; hit rate 0.45% among 220,000; AID 1359; in the data active = activation above about 27%;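 also: cells stimulated with NPY near EC25 plus isoproterenol at EC100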
NPY-Y1 PAM-ag = human NPY-Y1 potentiation or agonism, primary screen | P25929 | NPY-Y1 expressing cells, potentiator/agonist activation | activation, % at 3.6 µM | hit rate 0.37% among 220,000; in the data active = activation above about 33%, passing the limit was not always enough;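 also: cells stimulated with NPY at EC10 then isoproterenol at EC100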
Target sequence (P25929 whole entry, looked up): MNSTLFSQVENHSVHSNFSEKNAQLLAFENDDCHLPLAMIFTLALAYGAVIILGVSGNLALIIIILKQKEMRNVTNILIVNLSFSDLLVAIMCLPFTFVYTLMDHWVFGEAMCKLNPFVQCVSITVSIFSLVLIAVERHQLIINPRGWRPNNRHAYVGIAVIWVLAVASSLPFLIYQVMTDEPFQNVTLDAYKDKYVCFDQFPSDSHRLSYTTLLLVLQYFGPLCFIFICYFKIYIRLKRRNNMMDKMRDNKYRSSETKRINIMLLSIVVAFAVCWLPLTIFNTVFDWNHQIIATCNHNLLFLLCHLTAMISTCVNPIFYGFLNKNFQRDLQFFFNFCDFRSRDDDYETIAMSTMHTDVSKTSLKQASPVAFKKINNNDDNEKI
S1P4 antag = antagonists of human S1P4 receptor. O95977. S1P4-expressing cells, antagonist mode, reporter read-out. inhibition, % at 4.98 µM. hit rate 0.26% among 220,000; in the data active = inhibition above about 29%
NPY-Y2 antag = blocks the human neuropeptide Y Y2 receptor. NPY-Y2 expressing cells, antagonist mode. inhibition, % at 2.7 µM. P49146. hit rate 0.99% among 140,000; in the data active = inhibition above about 17%
NPY Y1 blocker = antagonists of human neuropeptide Y receptor Y1; HEK293-CNG Y1 cells, membrane potential fluorescence; NPY at EC95, then isoproterenol; inhibition, % at 3.6 µM; hit rate 1% among 200,000; AID 1040;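 active = inhibition above the campaign mean inhibition of all tested compounds plus 3 SD, cut at about 20% in these data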
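Material: HEK293 Y1/CNG channel cell line | Also added: NPY (25 nM), isoproterenol (1 µM), Ro 20-1724 (25 µM) | Compound: One concentration, 3.6 µM, in 0.4% DMSO | Schedule: 3 h dye uptake, 1 h room-temperature compound, 45 min post-isoproterenol | Signal: Membrane-potential fluorescent dye readout | Read-out: % inhibition of NPY effect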
NPY-Y1 confirm = human NPY-Y1 potentiation or agonism, confirmation | shares compounds with NPY-Y1 PAM-ag | cell-based NPY-Y1 potentiator/agonist assay | activation, % at 3.6 µM | hit rate 20% among 280 | AID 1546; in the data active = activation above about 45%;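 also: cells challenged with NPY at its EC10 plus isoproterenol stimulus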
NPY-Y2 counter = NPY-Y2 potentiation or agonism as NPY-Y1 counter-screen | HEK293-CNG cells, membrane-potential fluorescence (FLIPR), 1536-well | activation, % at 3.6 µM | hit rate 20% among 280 | shares compounds with NPY-Y1 PAM-ag; in the data active = activation above about 33%
NPY-Y1 ag = human NPY-Y1 agonism as potentiator counter-screen; AID 1697; shares compounds with NPY-Y1 PAM-ag; HEK293 Y1-CNGC, membrane potential fluorescence, agonist mode; activation, % at 3.6 µM; hit rate 50% among 280;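 active = percent activation above the mean of DMSO-only control wells plus 3 SD of those wells, cut at about 18% in these data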;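 also: cells challenged with isoproterenol plus Ro 20-1724 with no NPY in test wells; Y1 agonism lowers isoproterenol-driven cAMP and reduces probe fluorescence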
NPY-Y2 ag = activates human NPY-Y2, counter-screen for NPY-Y1 hits; shares compounds with NPY-Y1 PAM-ag; HEK293 Y2-CNGC, membrane potential fluorescence, agonist mode; AID 1698; activation, % at 3.6 µM; hit rate 67% among 280;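 active = activation above the solvent-only control wells' mean plus 3 SD, cut at about 11% in these data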;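 also: agonism lowers cAMP so well fluorescence drops in active wells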
CNGC counter = counter-screen for NPY-Y1 potentiators or agonists: CNG channel inhibitors. inhibition, % at 3.6 µM. hit rate 42% among 280. AID 1704. HEK293-CNG parental, isoproterenol cAMP, membrane potential fluorescence. shares compounds with NPY-Y1 PAM-ag;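 active = inhibition above the mean of stimulated solvent-only control wells plus 3 SD, cut at about 22% in these data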
Of the large screens only hits and unclear results are named; the others gave an inactive call (follow-up assays come after a bar, where shown). The list is not random: actives were taken first. Their share in the collection is about 2.4%.

Cc1ccc(O)c(C(=O)c2cnc3c(c2)c(-c2ccc(F)cc2)c(C#N)c(=O)n3C)c1	NPY-Y1 PAM-ag 42.2 (no result: NPY-Y2 antag) | NPY-Y1 confirm 61.3 | NPY-Y2 counter 54.6 | NPY-Y1 ag 49.3 | NPY-Y2 ag 53.6 | CNGC counter 34.1
O=C(COc1ccc(Cl)cc1Cl)NCCSc1ccc(Cl)cc1	NPY-Y1 PAM-ag 91.1 | NPY-Y1 confirm inactive | NPY-Y2 counter inactive | NPY-Y1 ag inactive | NPY-Y2 ag inactive | CNGC counter inactive
COc1ccc(CCn2c(C)cc(C(=O)CSc3nnnn3-c3ccccc3)c2C)cc1	NPY-Y1 PAM-ag 65 | NPY-Y1 confirm inactive | NPY-Y2 counter inactive | NPY-Y1 ag inactive | NPY-Y2 ag inactive | CNGC counter inactive
CCOC(=O)Cn1c(=O)oc2cc(S(=O)(=O)NCc3cccs3)ccc21	NPY-Y1 PAM-ag 33.4 | NPY-Y1 confirm 48.4 | NPY-Y2 counter inactive | NPY-Y1 ag 46.1 | NPY-Y2 ag 28.7 | CNGC counter 60.6
O=C(N/N=C/c1c[nH]c2ccc(Br)cc12)C1CC1	NPY-Y1 PAM-ag 57.7 (no result: NPY-Y2 antag, NPY Y1 blocker) | NPY-Y1 confirm inactive | NPY-Y2 counter 33.8 | NPY-Y1 ag 50.2 | NPY-Y2 ag 43.5 | CNGC counter 46.9
Cc1ccc(N/C=C2\CCCCC2=O)nc1	none (no result: NPY-Y2 antag)
FC(F)(F)c1cccc(NC(=S)Nc2ccc(Cl)c(Cl)c2)c1	NPY-Y1 PAM-ag 45 (no result: NPY-Y2 antag, NPY Y1 blocker) | NPY-Y1 confirm inactive | NPY-Y2 counter inactive | NPY-Y1 ag inactive | NPY-Y2 ag 25 | CNGC counter inactive
Cc1[nH][nH]c(=O)c1C(c1ccccc1[N+](=O)[O-])C(C#N)C#N (configuration not stated)	none (no result: NPY-Y2 antag)
CC(NC(=O)CSc1nnc(-c2cccnc2)n1N)c1ccccc1 (configuration not stated)	none (no result: NPY-Y2 antag)
COc1ccc(C(=O)NC2CCCCCC2)cc1S(=O)(=O)Nc1ccc(Br)cc1	NPY-Y1 PAM-ag 48.0 | NPY-Y1 confirm 44.1 | NPY-Y2 counter inactive | NPY-Y1 ag 42.4 | NPY-Y2 ag 31.3 | CNGC counter 39.6
COc1ccc(Cl)cc1N1C(=O)CC(Sc2ccccc2N)C1=O (configuration not stated)	none (no result: NPY-Y2 antag, NPY Y1 blocker)
CC(C)(C)NC(=O)C(c1ccc(O)cc1)N(C(=O)Cn1nnc(-c2ccc(F)cc2)n1)c1ccccc1F (configuration not stated)	NPY-Y1 PAM-ag 52.1 (no result: NPY-Y2 antag) | NPY-Y1 confirm inactive | NPY-Y2 counter inactive | NPY-Y1 ag 19.1 | NPY-Y2 ag 16.3 | CNGC counter inactive
COC(=O)c1sc(NC(=O)c2ccco2)nc1C	none
Cc1ccccc1C(=O)N1CCN(c2ccc(NC(=S)NC(=O)c3cccs3)cc2)CC1	NPY-Y1 PAM-ag 36 (no result: NPY-Y2 antag) | NPY-Y1 confirm inactive | NPY-Y2 counter inactive | NPY-Y1 ag inactive | NPY-Y2 ag 15 | CNGC counter inactive
CCN1CCN(c2nc3ccccc3nc2C(C#N)C(=O)OCc2ccccc2)CC1 (configuration not stated)	NPY-Y1 PAM-ag 40.0 | NPY-Y1 confirm 62.3 | NPY-Y2 counter 47.0 | NPY-Y1 ag 40.8 | NPY-Y2 ag 54.3 | CNGC counter 53.2
Cc1ccc(N(CC(=O)N/N=C/c2ccc(OC3CSC3)cc2)S(=O)(=O)c2ccccc2)cc1	none
COc1ccc(C(=O)NC2CCCCCC2)cc1S(=O)(=O)N1CCCC1	none (no result: NPY-Y2 antag)
Cc1ccc(C23CC4CC(CC(CN)(C4)C2)C3)cc1	NPY-Y1 PAM-ag 35 (no result: NPY-Y2 antag) | NPY-Y1 confirm inactive | NPY-Y2 counter inactive | NPY-Y1 ag 21 | NPY-Y2 ag 31 | CNGC counter 31
